Source: ChEMBL document CHEMBL2062398, “De novo peptide design with C3a receptor agonist and antagonist activities: theoretical predictions and experimental validation” (J Med Chem, 2012)
Active and inactive are the calls of the source. No cut-off for these calls is given here.

How the values were obtained:
[1] = molecular target: T1, C3a anaphylatoxin chemotactic receptor (Homo sapiens) (UniProt Q16581); test: Agonist activity at human C3a receptor expressed in RBL-2H3 cells assessed as beta-hexosaminidase activity in cell supernatant by degranulation assay relative to recombinant human C3a; type: functional, cell-based
T1 sequence (whole entry): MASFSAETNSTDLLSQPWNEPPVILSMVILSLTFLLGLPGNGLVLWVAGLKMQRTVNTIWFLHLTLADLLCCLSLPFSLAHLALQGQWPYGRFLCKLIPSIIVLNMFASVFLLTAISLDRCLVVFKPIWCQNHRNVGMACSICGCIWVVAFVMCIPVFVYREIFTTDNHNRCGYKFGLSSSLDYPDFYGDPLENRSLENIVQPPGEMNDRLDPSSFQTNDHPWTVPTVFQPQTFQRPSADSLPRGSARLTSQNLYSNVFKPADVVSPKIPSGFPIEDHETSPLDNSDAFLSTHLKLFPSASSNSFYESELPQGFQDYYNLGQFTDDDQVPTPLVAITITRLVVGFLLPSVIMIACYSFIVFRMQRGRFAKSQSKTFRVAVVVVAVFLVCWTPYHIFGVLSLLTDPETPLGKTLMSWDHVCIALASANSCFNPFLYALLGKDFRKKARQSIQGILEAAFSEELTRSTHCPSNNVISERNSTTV
Procedure, shortened: (§1)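 Transfected RBL-2H3 cells kept in DMEM, 10% FCS, 400 mg/liter G-418, 37°C, 5% CO2. Degranulation read as β-hexosaminidase activity in supernatant. Secretion expressed as percent of maximal response to 200 nM recombinant human C3a or 10 nM FLPLAR. EC50, calculated maximum and SEM from iterative curve fitting.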

[2] = molecular target: T2, C5a anaphylatoxin chemotactic receptor 1 (Homo sapiens) (UniProt P21730); test: Antagonist activity at human C5a receptor expressed in RBL-2H3 cells assessed as beta-hexosaminidase activity in cell supernatant up to 1 uM compound preincubated for 10 mins by degranulation assay; type: functional, cell-based
T2 sequence (whole entry): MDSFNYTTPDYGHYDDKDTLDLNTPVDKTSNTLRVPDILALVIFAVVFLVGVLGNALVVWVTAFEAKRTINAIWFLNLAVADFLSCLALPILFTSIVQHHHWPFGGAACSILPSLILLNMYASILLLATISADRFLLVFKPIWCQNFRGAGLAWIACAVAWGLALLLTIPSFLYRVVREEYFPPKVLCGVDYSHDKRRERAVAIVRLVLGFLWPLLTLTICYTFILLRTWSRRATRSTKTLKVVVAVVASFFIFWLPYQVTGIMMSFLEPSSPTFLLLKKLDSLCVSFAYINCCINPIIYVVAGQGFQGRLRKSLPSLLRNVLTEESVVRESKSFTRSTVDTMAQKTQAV
Procedure, shortened: (§2)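 Human C5aR-transfected RBL-2H3 cells were tested with peptides up to 1 μM. In the agonist mode, β-hexosaminidase secretion was taken relative to 200 nM human C5a. In the antagonist mode, cells were pretreated with peptide for 10 min before C5a was added.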

[3] = molecular target: T1, C3a anaphylatoxin chemotactic receptor (Homo sapiens); test: Antagonist activity at human C3a receptor expressed in RBL-2H3 cells assessed as inhibition of FLPLAR-induced beta-hexosaminidase activity in cell supernatant measuring minimum receptor activity compound preincubated for 10 mins by degranulation assay; type: functional, cell-based; set-up: scale not given: the % may be the effect or the level left
Procedure, shortened: (§3)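 RBL-2H3 cells expressing human C3aR (DMEM, 10% FCS, G-418, 37°C) were pretreated with peptide for 10 min before 200 nM recombinant human C3a or 10 nM FLPLAR was added. β-Hexosaminidase release in supernatant was measured as percent of the agonist-alone response. IC50, calculated minimum and SEM came from iterative curve fitting.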

[4] = molecular target: T2, C5a anaphylatoxin chemotactic receptor 1 (Homo sapiens); test: Agonist activity at human C5a receptor expressed in RBL-2H3 cells assessed as beta-hexosaminidase activity in cell supernatant up to 1 uM by degranulation assay; type: functional, cell-based; procedure, shortened: as §2
[5] = molecular target: T1, C3a anaphylatoxin chemotactic receptor (Homo sapiens); test: Antagonist activity at human C3a receptor expressed in RBL-2H3 cells assessed as inhibition of human recombinant C3a -induced beta-hexosaminidase activity in cell supernatant measuring minimum receptor activity compound preincubated for 10 mins by degranulation assay; type: functional, cell-based; set-up: scale not given: the % may be the effect or the level left; procedure, shortened: as §3
[6] = molecular target: T3, C3a anaphylatoxin chemotactic receptor (Homo sapiens, UniProt Q16581); test: Agonist activity at human C3a receptor expressed in RBL-2H3 cells assessed as beta-hexosaminidase activity in cell supernatant by degranulation assay; type: functional, cell-based
T3 sequence (Q16581 whole entry): T1 sequence (whole entry)
Procedure, shortened: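 Degranulation read as β-hexosaminidase activity in supernatant. Secretion expressed as percent of maximal response to 200 nM recombinant human C3a or 10 nM FLPLAR. EC50, calculated maximum and SEM from iterative curve fitting.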

[7] = molecular target: T3, C3a anaphylatoxin chemotactic receptor; test: Antagonist activity at human C3a receptor expressed in RBL-2H3 cells assessed as beta-hexosaminidase activity in cell supernatant compound preincubated for 10 mins by degranulation assay; type: functional, cell-based
[8] = molecular target: T1, C3a anaphylatoxin chemotactic receptor (Homo sapiens); test: Agonist activity at human C3a receptor expressed in RBL-2H3 cells assessed as beta-hexosaminidase activity in cell supernatant by degranulation assay relative to FLPLAR; type: functional, cell-based; procedure, shortened: as §1
[9] = molecular target: T1, C3a anaphylatoxin chemotactic receptor (Homo sapiens); test: Agonist activity at C3a receptor in dbcAMP differentiated human U937 cells assessed as increase in intracellular calcium using […] staining by microplate reader relative to FLPLAR; type: functional, cell-based; details: U-937
Procedure, shortened: (§4)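 U937 cells grown in RPMI-1640 with 10% FCS at 37°C, 5% CO2, differentiated 48 h in 1 mM dibutyryl cAMP. Intracellular calcium rise read with Fluo-4 dye on a plate reader.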

[10] = molecular target: T3, C3a anaphylatoxin chemotactic receptor; test: Agonist activity at C3a receptor in dbcAMP differentiated human U937 cells assessed as increase in intracellular calcium using […] staining by microplate reader; type: functional, cell-based, U-937; procedure, shortened: as §4

Substance	Emax [1] [%]	Activity [2]	Activity [3] [%]	Activity [4]	Activity [5] [%]	EC50 [6] [nM]	IC50 [7] [nM]	Emax [8] [%]	Emax [9] [%]	EC50 [10] [nM]
Ac-WWRNRWRENRLGLAR-OH	62	inactive	62.5	inactive	62.5	–	–	–	–	–
Ac-WWSRRWRASKLGLAR-OH	13	inactive	40	inactive	40	148	63.1	13	–	–
H-WWTRRWRASKLGLAR-OH	–	inactive	63	inactive	–	–	–	37	–	–
Ac-WWTRRWRTDKLGLAR-OH [listing 1 of 2 here]	–	–	–	–	–	339	5.01	–	–	–
Ac-WWTRRWRTEKLGLAR-OH [listing 1 of 2 here]	45	inactive	60	inactive	60	–	–	45	–	–
Ac-WWTRRWRTDKLGLAR-OH [listing 2 of 2 here]	43	inactive	60	inactive	60	–	–	43	–	–
Ac-WWTRRYRASKLGLAR-OH [listing 1 of 2 here]	–	–	–	–	–	1000	23.4	–	–	–
Ac-WWTRRWRADKLGLAR-OH	79	inactive	68	inactive	68	66.1	4.57	79	74	490
Ac-WWGKKYRASKLGLAR-OH	–	inactive	–	inactive	52	–	–	38	–	–
Ac-WWDRRWRASKLGLAR-OH	14	inactive	48	inactive	24	–	–	14	–	–
Ac-WWTRRWRTEKLGLAR-OH [listing 2 of 2 here]	–	–	–	–	–	708	7.76	–	–	–
Ac-WWTRRWRGDKLGLAR-OH	72	inactive	70	inactive	70	25.1	9.12	72	81	794
Ac-WWERRWRASKLGLAR-OH	22	inactive	61	inactive	35	–	–	22	–	–
Ac-WWTRRYRASKLGLAR-OH [listing 2 of 2 here]	29	inactive	42	inactive	42	–	–	29	–	–
Ac-WWTRRWRASKLGLAR-OH	35	inactive	47	inactive	47	195	50.1	35	–	–
